In general, IC50 refers to the concentration that inhibits the measured activity by half. In general, inhibition refers to how much of the control response was suppressed.

Experimental findings from ChEMBL document CHEMBL4732230, “Design, synthesis, and biological evaluation of 4-benzoylamino-1H-pyrazole-3-carboxamide derivatives as potent CDK2 inhibitors” (Eur J Med Chem, 2021) are described below.

The source made the active and inactive calls. No cut-off for these calls is given here. Bounds are passed on as bounds.

Data set [1] concerns A2058. Put plainly: Induction of apoptosis in human A2058 cells assessed as late apoptotic cells at 1 uM measured after 48 hrs by Annexin V-FITC/propidium iodide staining based flow cytometry (reference value: 1.85 %). Type of data set: functional.
For a further data set, the target named is CDK2/Cyclin A2 (Homo sapiens, UniProt P24941). Put plainly: Inhibition of CDK2/cyclin A2 (unknown origin) using FAM-labeled peptide and ATP as substrate preincubated for 10 mins followed by substrate addition by mobility shift assay. Type of data set: protein-complex assay.
The test system of data set [2] is A2058. The experiment in a line: Induction of apoptosis in human A2058 cells assessed as upregulation of cleaved caspase-3 level after 24 hrs by immunoblot analysis. Format: functional, cell-based. As to conditions: dose 0.1875-1.5 µM. In outline:
(§1)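 A2058 cells treated with compound for 24 h and lysed. Lysates were run on 8% or 10% SDS-PAGE and transferred to nitrocellulose, then blocked in 5% milk/TBST for 60 min. Blots were probed overnight at 4 °C for cleaved caspase-3 or cleaved PARP, then with HRP secondary at 1:10,000 for 1 h. Detection was by ECL, with tubulin as loading control.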
Background: Immunoblotting shows a protein as a band on a membrane.

Data set [3] has as its system A2058. Put plainly: Induction of apoptosis in human A2058 cells assessed as upregulation of cleaved PARP level after 24 hrs by immunoblot analysis. To be noted: dose 0.1875-1.5 µM. Format: functional, cell-based. The method, boiled down:
as §1

Data set [4] deals with A2058. Put plainly: Induction of apoptosis in human A2058 cells assessed as viable cells at 0.2 uM measured after 48 hrs by Annexin V-FITC/propidium iodide staining based flow cytometry (reference value: 94.6 %). Format: functional. To be noted: read-out: Activity.
The next data set deals with CDK7/Cyclin H/MNAT1 (Homo sapiens, UniProt P50613). The experiment in a line: Inhibition of CDK7/cyclinH/MAT1 (unknown origin) using FAM-labeled peptide and ATP as substrate preincubated for 10 mins followed by substrate addition by mobility shift assay. Format: protein-complex assay. The method, boiled down: (§2)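 Mobility shift assay in 50 mM HEPES pH 7.5 with 0.0015% Brij-35. Kinase was added to serially diluted compound in 10% DMSO and held 10 min at room temperature. FAM-labeled peptide and ATP were then added and the mixture incubated at 28 °C for the specified time. Reactions were stopped with EDTA-containing buffer.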

For a further data set, the system named is MRC5. The experiment in a line: Cytotoxicity against human MRC5 cells assessed as reduction in cell viability measured after 96 hrs by Celltiter-Glo luminescent assay. As to conditions: MRC5, 96 h. Type of data set: cell-based. The method, boiled down: (§3)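 Cells in DMEM (A2058, MRC5) or RPMI 1640 (MV4-11), each with 10% fetal bovine serum and 1% penicillin/streptomycin. Cells were plated in 96-well plates and exposed to serially concentrated compound for 96 h, with DMSO as control. Viability was read by CellTiter-Glo luminescence and IC50 derived.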

The target in a further data set is CDK9/cyclin T1 (Homo sapiens, UniProt P50750). The experiment in a line: Inhibition of CDK9/cyclin T1 (unknown origin) using FAM-labeled peptide and ATP as substrate preincubated for 10 mins followed by substrate addition by mobility shift assay. Type of data set: protein-complex assay.
The subject of data set [5] is A2058. The experiment in a line: Induction of apoptosis in human A2058 cells assessed as viable cells at 0.4 uM measured after 48 hrs by Annexin V-FITC/propidium iodide staining based flow cytometry (reference value: 94.6 %). As to conditions: read-out: Activity. Format: functional. (In general: Flow cytometry measures light scatter and fluorescence of single cells or particles in a stream.)

Data set [6] concerns A2058. Put plainly: Induction of apoptosis in human A2058 cells assessed as necrotic cells at 0.2 uM measured after 48 hrs by Annexin V-FITC/propidium iodide staining based flow cytometry (reference value: 0.37 %). Type of data set: functional.
For data set [7], the system named is A2058. The experiment in a line: Induction of apoptosis in human A2058 cells assessed as necrotic cells at 0.4 uM measured after 48 hrs by Annexin V-FITC/propidium iodide staining based flow cytometry (reference value: 0.37 %). Format: functional.
Another data set has as its target CDK6/cyclin D3 (Homo sapiens, UniProt Q00534). Put plainly: Inhibition of CDK6/cyclin D3 (unknown origin) using FAM-labeled peptide and ATP as substrate preincubated for 10 mins followed by substrate addition by mobility shift assay. Format: protein-complex assay. The method, boiled down: as §2
For data set [8], the target named is Cyclin-dependent kinase 2 (Homo sapiens) (UniProt P24941). Put plainly: Inhibition of CDK2 in human MV4-11 cells assessed as downregulation of Mcl-1 expression at 0.1875 to 3 uM after 24 hrs by immunoblot analysis. Format: cell-based. As to conditions: dose 0.1875-3 µM. In outline: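 MV4-11 cells exposed to compound for 24 h. Lysates were resolved by 8% or 10% SDS-PAGE and blotted to nitrocellulose. Blots were probed with anti-Mcl-1 overnight at 4 °C, then HRP secondary at 1:10,000. Bands were developed by ECL, with GAPDH as loading control.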

Data set [9] concerns A2058. The experiment in a line: Induction of apoptosis in human A2058 cells assessed as late apoptotic cells at 0.4 uM measured after 48 hrs by Annexin V-FITC/propidium iodide staining based flow cytometry (reference value: 1.85 %). Format: functional.
Data set [10] deals with A2058. Put plainly: Induction of cell cycle arrest in human A2058 cells assessed as accumulation at G1 phase at 0.2 uM after 24 hrs by propidium iodide/RNase staining based flow cytometric analysis (reference value: 48.05 %). Format: functional.
The target of data set [11] is Cyclin-dependent kinase 1/cyclin B1 (Homo sapiens, UniProt P06493). Type of data set: protein-complex assay.
The subject of data set [12] is A2058. The experiment in a line: Induction of apoptosis in human A2058 cells assessed as early apoptotic cells at 0.2 uM measured after 48 hrs by Annexin V-FITC/propidium iodide staining based flow cytometry (reference value: 3.13 %). Format: functional.
For a further data set, the system named is MV4-11. Put plainly: Antiproliferative activity against human MV4-11 cells assessed as reduction in cell viability measured after 96 hrs by Celltiter-Glo luminescent assay. Format: functional, cell-based. As to conditions: MV4-11, 96 h. In outline:
as §3
(In general: ATP-based viability assays read luminescence as a measure of living cells.)

The target of the next data set is CDK12/Cyclin K (Homo sapiens, UniProt Q9NYV4). Put plainly: Inhibition of CDK12/cyclin K (unknown origin) using FAM-labeled peptide and ATP as substrate preincubated for 10 mins followed by substrate addition by mobility shift assay. Type of data set: protein-complex assay. In outline: as §2
For data set [13], the system named is A2058. Put plainly: Induction of apoptosis in human A2058 cells assessed as necrotic cells at 1 uM measured after 48 hrs by Annexin V-FITC/propidium iodide staining based flow cytometry (reference value: 0.37 %). Type of data set: functional.
For data set [14], the target named is Cyclin-dependent kinase 2 (Homo sapiens) (UniProt P24941). Put plainly: Inhibition of CDK2 in human A2058 cells assessed as downregulation of Mcl-1 expression at 0.1875 to 1.5 uM after 24 hrs by immunoblot analysis. Format: cell-based. To be noted: dose 0.1875-1.5 µM.
Data set [15] deals with A2058. The experiment in a line: Induction of apoptosis in human A2058 cells assessed as early apoptotic cells at 1 uM measured after 48 hrs by Annexin V-FITC/propidium iodide staining based flow cytometry (reference value: 3.13 %). Format: functional.
Data set [16] deals with A2058. The experiment in a line: Antiproliferative activity against human A2058 cells assessed as reduction in cell viability measured after 96 hrs by Celltiter-Glo luminescent assay. Type of data set: functional, cell-based. To be noted: A2058, 96 h. In outline:
as §3

The nature of data set [17]: Cytotoxicity against human LX2 cells assessed as inhibition of cell growth at 100 uM measured after 96 hrs by Celltiter-Glo luminescent assay. Type of data set: cell-based. In outline:
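LX2 cells grown in DMEM with 10% fetal bovine serum and 1% penicillin/streptomycin, plated in 96-well plates. They were treated with compound at […] or DMSO control for 96 h. Viability was read by CellTiter-Glo luminescence and expressed as percent inhibition.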

Chain of CDK9/cyclin T1 (O60563 whole entry): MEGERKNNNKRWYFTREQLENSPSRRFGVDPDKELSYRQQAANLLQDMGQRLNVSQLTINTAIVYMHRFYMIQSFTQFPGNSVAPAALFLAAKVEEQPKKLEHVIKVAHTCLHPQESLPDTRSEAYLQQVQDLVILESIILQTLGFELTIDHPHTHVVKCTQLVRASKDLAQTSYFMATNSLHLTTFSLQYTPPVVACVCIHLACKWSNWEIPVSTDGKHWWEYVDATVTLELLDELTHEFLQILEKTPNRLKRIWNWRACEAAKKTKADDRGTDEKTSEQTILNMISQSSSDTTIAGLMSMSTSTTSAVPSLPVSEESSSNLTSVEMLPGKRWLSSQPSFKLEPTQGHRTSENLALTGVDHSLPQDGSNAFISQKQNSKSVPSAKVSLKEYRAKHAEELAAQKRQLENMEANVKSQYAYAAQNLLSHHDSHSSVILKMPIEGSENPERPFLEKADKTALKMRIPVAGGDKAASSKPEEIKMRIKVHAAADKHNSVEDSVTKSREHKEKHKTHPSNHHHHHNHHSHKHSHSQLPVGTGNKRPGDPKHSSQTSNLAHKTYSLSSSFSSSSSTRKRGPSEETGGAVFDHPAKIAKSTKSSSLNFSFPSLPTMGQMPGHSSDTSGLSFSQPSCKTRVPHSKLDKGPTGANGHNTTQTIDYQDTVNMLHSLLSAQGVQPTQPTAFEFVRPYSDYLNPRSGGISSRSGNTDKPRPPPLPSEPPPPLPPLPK
Chain of CDK9/cyclin T1 (P50750 whole entry): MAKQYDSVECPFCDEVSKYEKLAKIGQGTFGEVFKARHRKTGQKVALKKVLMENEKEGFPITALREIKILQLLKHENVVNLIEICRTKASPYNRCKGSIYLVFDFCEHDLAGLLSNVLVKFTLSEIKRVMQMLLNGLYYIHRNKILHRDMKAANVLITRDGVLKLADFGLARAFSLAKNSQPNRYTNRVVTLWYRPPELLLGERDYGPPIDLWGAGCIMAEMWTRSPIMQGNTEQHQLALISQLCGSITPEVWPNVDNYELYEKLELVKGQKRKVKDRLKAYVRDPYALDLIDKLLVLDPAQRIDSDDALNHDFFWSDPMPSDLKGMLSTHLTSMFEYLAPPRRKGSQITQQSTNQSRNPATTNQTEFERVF
Chain of Cyclin-dependent kinase 1/cyclin B1 (P06493 whole entry): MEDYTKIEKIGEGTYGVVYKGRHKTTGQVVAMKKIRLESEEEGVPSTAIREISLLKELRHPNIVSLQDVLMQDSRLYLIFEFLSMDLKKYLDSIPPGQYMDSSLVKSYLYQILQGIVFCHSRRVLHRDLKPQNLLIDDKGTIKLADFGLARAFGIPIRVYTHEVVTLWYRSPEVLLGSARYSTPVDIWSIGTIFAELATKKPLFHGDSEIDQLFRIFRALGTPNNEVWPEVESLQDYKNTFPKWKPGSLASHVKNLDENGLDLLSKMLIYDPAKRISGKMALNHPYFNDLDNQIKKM
Chain of Cyclin-dependent kinase 1/cyclin B1 (P14635 whole entry, further chain): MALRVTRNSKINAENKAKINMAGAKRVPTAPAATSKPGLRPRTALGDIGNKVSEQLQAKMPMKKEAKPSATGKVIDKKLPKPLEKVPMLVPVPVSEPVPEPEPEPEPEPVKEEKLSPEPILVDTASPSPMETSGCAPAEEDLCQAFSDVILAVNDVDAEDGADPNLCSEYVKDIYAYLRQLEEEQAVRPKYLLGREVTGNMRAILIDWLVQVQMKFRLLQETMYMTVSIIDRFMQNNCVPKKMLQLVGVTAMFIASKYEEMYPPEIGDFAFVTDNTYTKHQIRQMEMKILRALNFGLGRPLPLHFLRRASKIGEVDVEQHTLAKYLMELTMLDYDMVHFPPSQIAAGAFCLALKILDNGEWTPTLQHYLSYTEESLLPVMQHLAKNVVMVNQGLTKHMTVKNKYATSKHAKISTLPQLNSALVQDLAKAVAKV
Chain of CDK6/cyclin D3 (P30281 whole entry): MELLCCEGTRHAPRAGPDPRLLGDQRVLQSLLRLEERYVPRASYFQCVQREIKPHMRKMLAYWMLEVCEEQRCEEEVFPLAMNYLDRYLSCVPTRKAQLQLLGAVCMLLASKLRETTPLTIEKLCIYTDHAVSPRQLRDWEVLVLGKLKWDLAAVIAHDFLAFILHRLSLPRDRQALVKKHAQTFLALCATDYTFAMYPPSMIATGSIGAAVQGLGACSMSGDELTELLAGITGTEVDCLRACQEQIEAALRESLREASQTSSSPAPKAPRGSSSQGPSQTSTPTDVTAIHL
Chain of CDK6/cyclin D3 (Q00534 whole entry): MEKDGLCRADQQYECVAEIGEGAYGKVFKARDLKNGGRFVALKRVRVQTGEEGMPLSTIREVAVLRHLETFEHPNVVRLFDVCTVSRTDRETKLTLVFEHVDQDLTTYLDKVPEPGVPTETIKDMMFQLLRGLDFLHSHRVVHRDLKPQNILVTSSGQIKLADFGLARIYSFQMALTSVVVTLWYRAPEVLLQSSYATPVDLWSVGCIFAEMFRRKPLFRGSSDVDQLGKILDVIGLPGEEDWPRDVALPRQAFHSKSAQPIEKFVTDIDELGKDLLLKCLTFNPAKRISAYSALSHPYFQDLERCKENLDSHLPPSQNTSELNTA
Chain of CDK12/Cyclin K (O75909 whole entry): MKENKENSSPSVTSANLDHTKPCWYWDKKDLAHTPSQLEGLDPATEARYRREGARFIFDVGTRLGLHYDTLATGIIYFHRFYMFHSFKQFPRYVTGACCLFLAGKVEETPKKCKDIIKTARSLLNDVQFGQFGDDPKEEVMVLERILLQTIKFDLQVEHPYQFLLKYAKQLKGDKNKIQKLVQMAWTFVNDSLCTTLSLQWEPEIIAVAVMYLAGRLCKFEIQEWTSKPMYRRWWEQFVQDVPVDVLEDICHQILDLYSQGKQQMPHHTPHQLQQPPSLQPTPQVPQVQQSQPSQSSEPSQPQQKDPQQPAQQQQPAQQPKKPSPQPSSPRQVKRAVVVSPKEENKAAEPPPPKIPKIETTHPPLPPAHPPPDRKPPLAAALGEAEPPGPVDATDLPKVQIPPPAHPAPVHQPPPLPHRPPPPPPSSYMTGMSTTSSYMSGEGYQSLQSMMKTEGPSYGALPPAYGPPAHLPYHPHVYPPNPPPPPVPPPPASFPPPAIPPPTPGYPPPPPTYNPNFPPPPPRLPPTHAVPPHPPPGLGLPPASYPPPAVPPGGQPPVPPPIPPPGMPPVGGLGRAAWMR
Chain of CDK12/Cyclin K (Q9NYV4 whole entry): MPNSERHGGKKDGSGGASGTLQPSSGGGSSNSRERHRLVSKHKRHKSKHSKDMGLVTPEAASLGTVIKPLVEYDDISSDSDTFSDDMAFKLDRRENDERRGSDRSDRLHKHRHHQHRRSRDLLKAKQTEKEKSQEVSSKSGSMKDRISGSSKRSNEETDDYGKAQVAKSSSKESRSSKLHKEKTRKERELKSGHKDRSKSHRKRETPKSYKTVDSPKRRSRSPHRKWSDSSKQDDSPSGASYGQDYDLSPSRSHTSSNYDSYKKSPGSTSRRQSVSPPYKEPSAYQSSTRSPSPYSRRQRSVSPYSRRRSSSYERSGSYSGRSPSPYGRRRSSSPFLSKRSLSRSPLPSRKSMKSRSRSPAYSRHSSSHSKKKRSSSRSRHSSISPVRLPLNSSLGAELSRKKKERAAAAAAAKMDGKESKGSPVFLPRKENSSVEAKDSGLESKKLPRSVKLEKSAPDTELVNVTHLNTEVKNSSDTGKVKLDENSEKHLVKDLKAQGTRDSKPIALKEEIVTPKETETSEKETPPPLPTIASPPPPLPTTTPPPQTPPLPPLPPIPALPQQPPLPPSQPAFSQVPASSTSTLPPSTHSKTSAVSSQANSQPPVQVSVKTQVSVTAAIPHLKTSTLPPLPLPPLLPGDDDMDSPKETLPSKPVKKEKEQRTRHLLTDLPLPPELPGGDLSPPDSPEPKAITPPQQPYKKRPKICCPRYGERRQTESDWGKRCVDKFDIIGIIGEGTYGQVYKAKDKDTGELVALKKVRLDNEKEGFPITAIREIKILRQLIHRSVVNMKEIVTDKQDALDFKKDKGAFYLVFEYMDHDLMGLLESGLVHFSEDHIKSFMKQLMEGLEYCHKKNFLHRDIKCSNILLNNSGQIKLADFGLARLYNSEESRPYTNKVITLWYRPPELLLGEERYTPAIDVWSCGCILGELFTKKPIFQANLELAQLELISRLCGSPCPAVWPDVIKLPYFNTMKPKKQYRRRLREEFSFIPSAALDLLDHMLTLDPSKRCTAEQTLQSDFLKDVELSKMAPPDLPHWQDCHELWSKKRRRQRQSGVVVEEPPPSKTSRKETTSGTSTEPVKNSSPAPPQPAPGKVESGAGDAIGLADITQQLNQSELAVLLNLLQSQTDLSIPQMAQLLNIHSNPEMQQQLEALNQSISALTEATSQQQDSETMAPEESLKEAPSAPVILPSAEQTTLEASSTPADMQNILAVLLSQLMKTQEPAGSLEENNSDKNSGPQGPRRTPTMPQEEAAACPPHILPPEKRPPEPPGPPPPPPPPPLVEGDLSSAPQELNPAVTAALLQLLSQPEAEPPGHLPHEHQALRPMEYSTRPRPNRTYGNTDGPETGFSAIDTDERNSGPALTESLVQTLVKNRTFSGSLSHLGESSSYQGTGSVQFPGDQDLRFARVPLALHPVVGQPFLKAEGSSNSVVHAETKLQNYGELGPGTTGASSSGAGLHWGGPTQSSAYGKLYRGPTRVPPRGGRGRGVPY

For `NC(=O)c1ccc(-c2ccc(F)c(C(=O)Nc3c[nH]nc3C(=O)Nc3ccc(F)cc3)c2F)cn1`, the Activity with A2058 [1] was 28.6%; in the data set on A2058 [2], “Dose-dependent effect”; with A2058 [3] it was “Dose-dependent effect”; in the data set with A2058 [6], 3.41%; in the data set on A2058 [7], 8.32%; in the data set with A2058 [9], 14.6%. In addition, the Activity is on record as 36.89% in the data set with A2058 [10], 4.52% with A2058 [12], 7.66% in the data set on A2058 [13] and 40% with A2058 [15]. Also, the IC50 on CDK2/Cyclin A2 is 58 nM; on CDK7/Cyclin H/MNAT1, greater than 18 µM; with MRC5, 54.8 µM; on CDK9/cyclin T1, 1120 nM; at CDK6/cyclin D3 it was greater than 18 µM; in data set [11] it was 1020 nM. Further, the half-inhibitory concentration (IC50) with MV4-11 was 252 nM; at CDK12/Cyclin K, greater than 18 µM; in the data set on A2058 [16] it was 295 nM. Also, the viability at 0.2 µM in the data set with A2058 [4] worked out at 87.3%. The viability at 0.4 µM in the data set with A2058 [5] was 55.1%. For the same compound, the inhibition result in data set [8] and in data set [14] was “Active” throughout. Further, in data set [17], the inhibition at 96 h, 100 µM was 32.5%.
